Reference: paper PMC10798254 (Indian Journal of Nuclear Medicine : IJNM : The Official …, 2023)

How the values were obtained:
Serum TSH [1] = experiment: Levothyroxine dose for TSH suppression in thyroid cancer; type: in vivo, Indian thyroid cancer patients
How it was run: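 Follow-up visits of treated thyroid cancer outpatients were evaluated prospectively, recording age, sex, weight, initial ATA risk category, serum TSH and prescribed levothyroxine. Visits with suppressed TSH were selected and dose per kg body weight calculated. Mean, median, range and lowest dose/kg were derived.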

Serum TSH [2] = conditions: ref the guidelines; cited from earlier work

With `N[C@@H](Cc1cc(I)c(Oc2cc(I)c(O)c(I)c2)c(I)c1)C(=O)O` [Levothyroxine] as the molecule, how does the “patients receiving more than 2ug/kg in excess TSH suppression” value (Serum TSH [1]; 14 patients, TSH 0.01-0.09 mIU/L) read?
Its value is 44%.

What about the “patients with suppressed TSH values with less than 2ug/kg dose” value (Serum TSH [1]; 16 patients) of the same molecule?
Its value is 50%.

And the mean suppressive dose (Serum TSH [1]; 36 patients, 90 follow-ups with suppressed TSH, SD 0.49)?
The mean suppressive dose was 2.21 ug/kg body weight.

And the maximum dose (Serum TSH [1]; in vivo)?
The maximum dose was 3.33 µg/kg.

And the “minimum dose required to keep the patient in suppression” value (Serum TSH [1]; in vivo)?
Its value is 1.29 µg/kg.

And the “dose required for long-term TSH suppression” value (Serum TSH [2])?
The value was 2.2-2.7 ug/kg body weight.
